Measurements taken from ChEMBL document CHEMBL3621200, “Toward the discovery of dual HCMV-VZV inhibitors: Synthesis, structure activity relationship analysis, and cytotoxicity studies of long chained 2-uracil-3-yl-N-(4-phenoxyphenyl)acetamides” (Bioorg Med Chem, 2015).
The source made the active and inactive calls. No cut-off for these calls is given here.

Assays:
Human betaherpesvirus 5 [1] = test: Antiviral activity against human cytomegalovirus AD169 infected in HEL cells assessed as reduction in viral plaque formation; assay type: functional, organism-based; conditions: Human betaherpesvirus 5, AD169, HEL
Procedure, shortened: (§1)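 Confluent HEL fibroblasts were infected with 100 PFU of HCMV in the presence of varying compound concentrations. Plaques were counted once plaque formation was complete in untreated infected controls.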

Human betaherpesvirus 5 [2] = test: Antiviral activity against human cytomegalovirus Davis infected in HEL cells assessed as reduction in viral plaque formation; assay type: functional, organism-based; conditions: Human betaherpesvirus 5, Davis; procedure, shortened: as §1
[3] = Cytotoxicity against human cytomegalovirus infected HEL cells assessed as alteration of cell morphology incubated for 3 days by microscopy; assay type: cell-based; conditions: HEL cells infected with human cytomegalovirus
Procedure, shortened: (§2)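 Cytotoxicity was given as the minimum cytotoxic concentration (MCC): the compound concentration causing a microscopically detectable change in HEL cell morphology.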

HEL = test: Cytotoxicity against human cytomegalovirus infected HEL cells assessed as cell growth inhibition incubated for 3 days by coulter counter method; assay type: cell-based; conditions: 72 h
Procedure, shortened: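 HEL cells were seeded at 5 × 10^3 cells/well and left to adhere and proliferate for 24 h, then compound-containing medium was added. After 3 days at 37 °C, cells were counted with a Coulter counter.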

[4] = Cytotoxicity against Varicella zoster virus infected HEL cells assessed as alteration of cell morphology incubated for 3 days by microscopy; assay type: cell-based; conditions: human, HEL cells infected with Varicella zoster virus; procedure, shortened: as §2
Human alphaherpesvirus 1 = test: Antiviral activity against HSV1 KOS; assay type: functional, organism-based
Procedure, shortened: (§3)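 Confluent cell monolayers in 96-well plates were inoculated with 100 CCID50 of virus together with varying compound concentrations. Cytopathicity was scored once it reached completion in untreated infected controls.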

Human alphaherpesvirus 2 = test: Antiviral activity against HSV2 Lyons; assay type: functional, organism-based; procedure, shortened: as §3
[5] = test system: Human herpesvirus 2 strain G; test: Antiviral activity against HSV2 G Lyons; assay type: functional, organism-based
Vaccinia virus = test: Antiviral activity against Vaccinia virus Lederle; assay type: functional, organism-based; conditions: Orthopoxvirus vaccinia
Procedure, shortened: (§4)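 Confluent cell monolayers (HEL, Vero, HeLa or MDCK) in 96-well plates were infected with 100 CCID50 of virus in the presence of varying compound concentrations. Cytopathicity was scored once it reached completion in untreated infected controls.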

[6] = test system: Vesicular stomatitis virus; test: Antiviral activity against Vesicular stomatitis virus; assay type: functional, organism-based; procedure, shortened: as §4
Coxsackievirus B4 = test: Antiviral activity against Human coxsackievirus B4; assay type: functional, organism-based
Influenza A virus H3N2 = test: Antiviral activity against Influenza A virus H3N2; assay type: functional, organism-based; procedure, shortened: as §4
Influenza A virus = test: Antiviral activity against Influenza A virus H1N1; assay type: functional, organism-based; procedure, shortened: as §4
Influenza B virus = test: Antiviral activity against Influenza B virus; assay type: functional, organism-based; procedure, shortened: as §4
Human respirovirus 3 = test: Antiviral activity against Parainfluenza 3 virus; assay type: functional, organism-based
[7] = test system: Mammalian orthoreovirus 1; test: Antiviral activity against Reovirus 1; assay type: functional
Sindbis virus = test: Antiviral activity against Sindbis virus; assay type: functional, organism-based
Punta Toro virus = test: Antiviral activity against Punta Toro virus; assay type: functional, organism-based
Feline coronavirus = test: Antiviral activity against Feline coronavirus; assay type: functional, organism-based
[8] = test system: Human immunodeficiency virus 1; test: Antiviral activity against HIV1 3B infected in human CEM cells assessed as reduction in virus- induced cytopathicity incubated for 4 to 5 days by microscopy based virus syncytium formation assay; assay type: functional, organism-based; conditions: CCRF-CEM
Procedure, shortened: (§5)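 CEM cells at ~3 × 10^5 cells/mL, infected with 100 CCID50 of HIV per mL in the presence of compound dilutions. Incubated 4–5 days at 37 °C in humidified CO2. Syncytium (giant cell) formation scored by microscopy.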

[9] = test system: Human immunodeficiency virus 2; test: Antiviral activity against HIV2 ROD infected in human CEM cells assessed as reduction in virus- induced cytopathicity incubated for 4 to 5 days by microscopy based virus syncytium formation assay; assay type: functional, organism-based; conditions: ISOLATE ROD, CCRF-CEM; procedure, shortened: as §5

Row | SMILES | EC50 (Human betaherpesvirus 5 [1]) [µM] | EC50 (Human betaherpesvirus 5 [2]) [µM] | MCC at 72 h [3] [µM] | MCC at 72 h [4] [µM] | inhibition (Human alphaherpesvirus 1) | inhibition (Human alphaherpesvirus 2) | inhibition [5] | inhibition (Vaccinia virus) | inhibition [6] | inhibition (Coxsackievirus B4) | inhibition (Influenza A virus H3N2) | inhibition (Influenza A virus) | inhibition (Influenza B virus) | inhibition (Human respirovirus 3) | inhibition [7] | inhibition (Sindbis virus) | inhibition (Punta Toro virus) | inhibition (Feline coronavirus) | inhibition [8] | inhibition [9] | also measured
1 | O=C(Cn1c(=O)ccn(CCCCCOc2ccc(Br)cc2)c1=O)Nc1ccc(Cc2ccccc2)cc1 | 0.44 | 0.57 | 4 | ≥ 4 | inactive | inactive | inactive | inactive | inactive | inactive | inactive | inactive | inactive | inactive | inactive | inactive | inactive | inactive | inactive | inactive | CC50 (HEL): 8.7 µM
2 | N#Cc1ccc(OCCCCCn2ccc(=O)n(CC(=O)Nc3ccc(Oc4ccccc4)cc3)c2=O)cc1 | 0.53 | 0.44 | ≥ 4 | > 100 | inactive | inactive | inactive | inactive | inactive | inactive | inactive | inactive | inactive | inactive | inactive | inactive | inactive | inactive | inactive | inactive | CC50 (HEL): 4.9 µM
3 | O=C(Cn1c(=O)ccn(COCCOCc2ccc(Br)cc2)c1=O)Nc1ccc(Oc2ccccc2)cc1 | > 20 | > 20 | 100 | > 100 | inactive | inactive | inactive | inactive | inactive | inactive | inactive | inactive | inactive | inactive | inactive | inactive | inactive | inactive | inactive | inactive | –
4 | O=C(Cn1c(=O)ccn(Cc2ccc(Oc3ccc(Br)cc3)cc2)c1=O)Nc1ccc(Oc2ccccc2)cc1 | > 0.8 | > 0.8 | 4 | 20 | inactive | inactive | inactive | inactive | inactive | inactive | inactive | inactive | inactive | inactive | inactive | inactive | inactive | inactive | inactive | inactive | –
5 | O=C(Cn1c(=O)ccn(CCCCCOc2ccc(Br)cc2)c1=O)Nc1ccc(C(=O)c2ccccc2)cc1 | 1.79 | 1.64 | ≥ 20 | > 100 | inactive | inactive | inactive | inactive | inactive | inactive | inactive | inactive | inactive | inactive | inactive | inactive | inactive | inactive | inactive | inactive | CC50 (HEL): 5.8 µM
6 | O=C(Cn1c(=O)ccn(CCCCCOc2ccc(Br)cc2)c1=O)Nc1ccc(OCc2ccccc2)cc1 | > 20 | 4 | ≥ 20 | ≥ 20 | inactive | inactive | inactive | inactive | inactive | inactive | inactive | inactive | inactive | inactive | inactive | inactive | inactive | inactive | inactive | inactive | –
7 | Nc1ccn(C[C@@H](CO)OCP(=O)(O)O)c(=O)n1 [CIDOFOVIR] | – | 0.84 | > 300 | – | – | – | – | – | – | – | – | – | – | – | – | – | – | – | – | – | CC50 (HEL): ≥ 208 µM
8 | O=C(Cn1c(=O)ccn(CCCCCOc2cccc(Br)c2)c1=O)Nc1ccc(Oc2ccccc2)cc1 | 2 | 3.1 | ≥ 100 | > 100 | inactive | inactive | inactive | inactive | inactive | inactive | inactive | inactive | inactive | inactive | inactive | inactive | inactive | inactive | inactive | inactive | CC50 (HEL): 6.3 µM
9 | O=C(Cn1c(=O)ccn(CCCCCCc2ccccc2)c1=O)Nc1ccc(Oc2ccccc2)cc1 | > 20 | > 20 | 100 | > 100 | inactive | inactive | inactive | inactive | inactive | inactive | inactive | inactive | inactive | inactive | inactive | inactive | inactive | inactive | inactive | inactive | –
10 | Nc1nc(O)c2ncn(COC(CO)CO)c2n1 [GANCICLOVIR] | – | – | > 350 | – | – | – | – | – | – | – | – | – | – | – | – | – | – | – | – | – | CC50 (HEL): ≥ 319 µM
11 | O=C(Cn1c(=O)ccn(CCCCCOc2ccc(Br)cc2)c1=O)Nc1ccccc1 | > 4 | > 4 | 20 | ≥ 20 | inactive | inactive | inactive | inactive | inactive | inactive | inactive | inactive | inactive | inactive | inactive | inactive | inactive | inactive | inactive | inactive | –
12 | O=C(Cn1c(=O)c(I)cn(CCCCCOc2ccc(Br)cc2)c1=O)Nc1ccc(Oc2ccccc2)cc1 | > 20 | > 20 | 100 | > 100 | inactive | inactive | inactive | inactive | inactive | inactive | inactive | inactive | inactive | inactive | inactive | inactive | inactive | inactive | inactive | inactive | –
